Test results: ChEMBL document CHEMBL1126036, “Quinolone antibacterial agents. Synthesis and structure-activity relationships of a series of amino acid prodrugs of racemic and chiral 7-(3-amino-1-pyrrolidinyl)quinolones. Highly soluble quinolone prodrugs with in vivo pseudomonas activity” (J Med Chem, 1992)
≈ marks a conversion by molar mass, not a printed value.

Key:
[1] = Solubility (in 0.1 N HCl); format: physicochemical; conditions: read-out: S
How it was run: (§1)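 Solubility was measured either from HPLC peak areas at equilibrium or by a conventional weight-per-volume method. All solutions were held for 24 h before measurement.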

[2] = Solubility (at pH 4); format: physicochemical; conditions: buffer, read-out: S; how it was run: as §1
[3] = Solubility (at pH 7.4); format: physicochemical; conditions: buffer; how it was run: as §1
Escherichia coli [4] = experiment: In vitro antibacterial activity against gram negative Escherichia coli Vogel.; format: functional
Enterococcus faecalis = experiment: In vitro antibacterial activity against gram positive Enterococcus faecalis MGH-2.; format: functional
Enterobacter cloacae [5] = experiment: In vitro antibacterial activity against gram negative Enterobacter cloacae MA 2646.; format: functional
Klebsiella pneumoniae [6] = experiment: In vitro antibacterial activity against gram negative Klebsiella pneumoniae MGH-2.; format: functional
Escherichia coli [7] = experiment: In vivo potency against acute systemic infection in mouse caused by Escherichia coli Vogel on oral administration by gavage.; format: functional; conditions: read-out: PD50
How it was run: (§2)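 Acute systemic mouse infection. A single oral dose was given by gavage at the time of challenge. Potency is reported as the median protective dose (PD50, mg/kg), determined by earlier published methods.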

Mus musculus [8] = experiment: In vivo potency against acute systemic infection in mouse caused by Streptococcus pneumoniae SV-1 on oral administration by gavage; format: functional; conditions: read-out: PD50; how it was run: as §2
Streptococcus pneumoniae [9] = experiment: In vivo potency against acute systemic infection in mouse caused by Streptococcus pneumoniae SV-1 on subcutaneous injection.; format: functional; conditions: sc, read-out: PD50
How it was run: (§3)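 Acute systemic mouse infection. A single subcutaneous dose was injected at the time of challenge. Potency is reported as the median protective dose (PD50, mg/kg), determined by earlier published methods.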

Escherichia coli [10] = experiment: In vivo potency against acute systemic infection in mouse caused by Escherichia coli vogel on subcutaneous injection.; format: functional; conditions: sc, read-out: PD50; how it was run: as §3
Pseudomonas aeruginosa [11] = experiment: In vitro antibacterial activity against gram negative Pseudomonas aeruginosa UI-18.; format: functional
Providencia rettgeri = experiment: In vitro antibacterial activity against gram negative Providencia rettgeri M-1771.; format: functional
Staphylococcus aureus [12] = experiment: In vitro antibacterial activity against gram positive Staphylococcus aureus H-228.; format: functional
Streptococcus pyogenes = experiment: In vitro antibacterial activity against gram positive Streptococcus pyogenes C-203.; format: functional
Staphylococcus aureus [13] = experiment: In vitro antibacterial activity against gram positive Staphylococcus aureus UC76.; format: functional
Streptococcus pneumoniae [14] = experiment: In vitro antibacterial activity against gram positive Streptococcus pneumoniae SV-1.; format: functional
[15] = Aqueous solubility; format: physicochemical; conditions: water (aqueous); read-out: S; how it was run: as §1
Klebsiella pneumoniae [16] = experiment: In vitro antibacterial activity against gram negative Klebsiella pneumoniae. MGH-2; format: functional
Mus musculus [17] = experiment: In vivo potency against acute systemic infection in mouse caused by Streptococcus pneumoniae SV-1 on subcutaneous injection; format: functional; conditions: sc, read-out: PD50; how it was run: as §3
Pseudomonas aeruginosa [18] = experiment: In vitro antibacterial activity against gram negative Pseudomonas aeruginosa. UI-18; format: functional
Mus musculus [19] = experiment: In vivo potency against acute systemic infection in mouse caused by Escherichia coli Vogel on oral administration by gavage; format: functional; conditions: read-out: PD50; how it was run: as §2
Mus musculus [20] = experiment: In vivo potency against acute systemic infection in mouse caused by Escherichia coli Vogel on subcutaneous injection; format: functional; conditions: sc, read-out: PD50; how it was run: as §3
[21] = test system: DNA gyrase (Escherichia coli); experiment: In vitro concentration inhibiting DNA gyrase induced cleavage in Escherichia coli H560
Mus musculus [22] = experiment: In vivo potency against acute systemic infection in mouse caused by Escherichia coli vogel on oral administration by gavage; format: functional; conditions: read-out: PD50; how it was run: as §2
Mus musculus [23] = experiment: In vivo potency against acute systemic infection in mouse caused by Escherichia coli vogel on subcutaneous injection; format: functional; conditions: sc, read-out: PD50; how it was run: as §3
Mus musculus [24] = experiment: In vivo potency against acute systemic infection in mouse caused by Streptococcus pyogenes C-203 on oral administration by gavage; format: functional; conditions: read-out: PD50; how it was run: as §2
Mus musculus [25] = experiment: In vivo potency against acute systemic infection in mouse caused by Streptococcus pyogenes C-203 on subcutaneous injection; format: functional; conditions: sc, read-out: PD50; how it was run: as §3
Escherichia coli [26] = experiment: In vitro antibacterial activity against gram negative Escherichia coli vogel; format: functional
[27] = target: DNA gyrase (Escherichia coli) (UniProt P0AES6+P0AES4); experiment: In vitro concentration inhibiting DNA gyrase induced cleavage in Escherichia coli H560.; format: functional
How it was run: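 DNA gyrase test run as described in earlier work. The value is the drug concentration (µg/mL) needed to cause DNA cleavage.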

Enterobacter cloacae [28] = experiment: In vitro antibacterial activity against gram negative Enterobacter cloacae MA 2646; format: functional
Streptococcus pneumoniae [29] = experiment: In vivo potency against acute systemic infection in mouse caused by Streptococcus pneumoniae SV-1 on oral administration by gavage.; format: functional; conditions: read-out: PD50; how it was run: as §2
Mus musculus [30] = experiment: In vivo potency against acute systemic infection in mouse caused by Pseudomonas aeruginosa UI-18 on oral administration by gavage.; format: functional; conditions: read-out: PD50; how it was run: as §2
Mus musculus [31] = experiment: In vivo potency against acute systemic infection in mouse caused by Pseudomonas aeruginosa. UI-18. on subcutaneous injection.; format: functional; conditions: sc, read-out: PD50; how it was run: as §3

SMILES | solubility [1] [µg/mL] | solubility [2] [µg/mL] | solubility ([3]; read-out: S) [µg/mL] | MIC (Escherichia coli [4]) [µg/mL] | MIC (Enterococcus faecalis) [µg/mL] | MIC (Enterobacter cloacae [5]) [µg/mL] | ED50 (Escherichia coli [7]) [mg/kg] | ED50 (Mus musculus [8]) [mg/kg] | ED50 (Streptococcus pneumoniae [9]) [mg/kg] | ED50 (Escherichia coli [10]) [mg/kg] | MIC (Pseudomonas aeruginosa [11]) [µg/mL] | MIC (Providencia rettgeri) [µg/mL] | MIC (Staphylococcus aureus [12]) [µg/mL] | MIC (Streptococcus pyogenes) [µg/mL] | MIC (Staphylococcus aureus [13]) [µg/mL] | MIC (Streptococcus pneumoniae [14]) [µg/mL] | solubility [15] [µg/mL] | MIC (Klebsiella pneumoniae [16]) [µg/mL] | ED50 (Mus musculus [24]) [mg/kg] | ED50 (Mus musculus [25]) [mg/kg] | further results
Cl.N[C@@H](Cc1ccccc1)C(=O)NC1CCN(c2nc3c(cc2F)c(=O)c(C(=O)O)cn3C2CC2)C1.O (stereo partly specified) | 80000 | > 100000 | 60 | 0.8 | 0.8 | 0.4 | 2 | 65 | 37 | 0.4 | 6.3 | 6.3 | 3.1 | 1.6 | 0.4 | 0.8 | > 200000 | – | – | – | MIC (Klebsiella pneumoniae [6]): 3.1 µg/mL
Cl.NCCCC[C@H](N)C(=O)NC1CCN(c2nc3c(cc2F)c(=O)c(C(=O)O)cn3C2CC2)C1.O (stereo partly specified) | > 200000 | > 600000 | – | 12.5 | > 25 | 12.5 | – | 71 | – | – | – | 25 | 25 | > 25 | 6.3 | > 25 | > 300000 | 25 | – | – | solubility [3]: 70 µg/mL; ED50 (Mus musculus [17]): 70 mg/kg; MIC (Pseudomonas aeruginosa [18]): > 25 µg/mL
Cl.N[C@H]1CCN(c2c(F)cc3c(=O)c(C(=O)O)cn(C4CC4)c3c2F)C1.O | – | – | – | 0.006 | 0.025 | 0.013 | – | 15 | 7 | – | 0.025 | 0.006 | 0.013 | 0.013 | 0.003 | 0.013 | 17000 | 0.003 | – | – | ED50 (Mus musculus [19]): 1 mg/kg; ED50 (Mus musculus [20]): 0.2 mg/kg; Cleavage [21]: 0.1 µg/mL
CC(C)[C@H](N)C(=O)NC1CCN(c2nc3c(cc2F)c(=O)c(C(=O)O)cn3C2CC2)C1.Cl.O (stereo partly specified) | > 200000 | > 200000 | 80 | – | 1.6 | 0.4 | – | – | – | – | – | 1.6 | 1.6 | 1.6 | 0.4 | 1.6 | > 200000 | 1.6 | 76 | 27 | ED50 (Mus musculus [22]): 3 mg/kg; ED50 (Mus musculus [23]): 0.6 mg/kg; MIC (Pseudomonas aeruginosa [18]): 3.1 µg/mL; MIC (Escherichia coli [26]): 0.4 µg/mL
Cl.Nc1c(F)c(N2CC[C@@H](N)C2)c(F)c2c1c(=O)c(C(=O)O)cn2C1CC1.O | 200 | 2600 | 40 | 0.013 | 0.05 | – | 1.7 | – | 3.5 | 0.3 | 0.02 | 0.05 | 0.025 | 0.025 | 0.006 | 0.003 | 2800 | – | 12 | 7.5 | Cleavage [27]: 0.1 µg/mL; MIC (Enterobacter cloacae [28]): 0.013 µg/mL; MIC (Klebsiella pneumoniae [6]): 0.025 µg/mL; ED50 (Streptococcus pneumoniae [29]): 15 mg/kg
C[C@@H]1CN(c2c(F)c(N)c3c(=O)c(C(=O)O)cn(C4CC4)c3c2F)C[C@H](C)N1 [SPARFLOXACIN] | 400 (≈ 1020 µM) | 30 (≈ 76.5 µM) | 10 (≈ 25.5 µM) | 0.025 (≈ 0.0637 µM) | 0.1 (≈ 0.255 µM) | 0.025 (≈ 0.0637 µM) | 1 | 14 | – | 0.2 | 0.8 (≈ 2.04 µM) | 0.2 (≈ 0.51 µM) | 0.05 (≈ 0.127 µM) | 0.1 (≈ 0.255 µM) | 0.025 (≈ 0.0637 µM) | 0.05 (≈ 0.127 µM) | 90 (≈ 229 µM) | – | 17 | 17 | Cleavage [27]: 2.5 µg/mL; MIC (Klebsiella pneumoniae [6]): 0.05 µg/mL (≈ 0.127 µM); ED50 (Mus musculus [17]): 13 mg/kg; ED50 (Mus musculus [30]): 14 mg/kg; ED50 (Mus musculus [31]): 7 mg/kg
NC1CCN(c2nc3c(cc2F)c(=O)c(C(=O)O)cn3C2CC2)C1 (stereo unspecified) | – | – | – | 0.013 (≈ 0.0391 µM) | 0.2 (≈ 0.602 µM) | 0.025 (≈ 0.0752 µM) | 2 | – | 33 | 0.6 | 0.05 (≈ 0.15 µM) | 0.05 (≈ 0.15 µM) | 0.2 (≈ 0.602 µM) | 0.2 (≈ 0.602 µM) | 0.013 (≈ 0.0391 µM) | 0.2 (≈ 0.602 µM) | – | 0.025 (≈ 0.0752 µM) | 32 | 14 | ED50 (Streptococcus pneumoniae [29]): 58 mg/kg; ED50 (Mus musculus [30]): 7 mg/kg; ED50 (Mus musculus [31]): 3 mg/kg; Cleavage [21]: 1 µg/mL
